TRPC4 potent: allosteric potentiators of mouse TRPC4 channel; Q9QUQ5; HEK293 TRPC4beta/mu-opioid, DAMGO EC20, Fluo-4 Ca2+ flux; active compounds read high; B-score at 10 µM; 310,000 tested, 0.42% active; AID 2227;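 active means B-score of calcium response area above 5 SD of library B-scores, with initial fluorescence ratio within 5 SD of library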;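 further: B-score of integrated fluorescence ratio over time as area under calcium response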
Target sequence (Q9QUQ5 whole entry, looked up): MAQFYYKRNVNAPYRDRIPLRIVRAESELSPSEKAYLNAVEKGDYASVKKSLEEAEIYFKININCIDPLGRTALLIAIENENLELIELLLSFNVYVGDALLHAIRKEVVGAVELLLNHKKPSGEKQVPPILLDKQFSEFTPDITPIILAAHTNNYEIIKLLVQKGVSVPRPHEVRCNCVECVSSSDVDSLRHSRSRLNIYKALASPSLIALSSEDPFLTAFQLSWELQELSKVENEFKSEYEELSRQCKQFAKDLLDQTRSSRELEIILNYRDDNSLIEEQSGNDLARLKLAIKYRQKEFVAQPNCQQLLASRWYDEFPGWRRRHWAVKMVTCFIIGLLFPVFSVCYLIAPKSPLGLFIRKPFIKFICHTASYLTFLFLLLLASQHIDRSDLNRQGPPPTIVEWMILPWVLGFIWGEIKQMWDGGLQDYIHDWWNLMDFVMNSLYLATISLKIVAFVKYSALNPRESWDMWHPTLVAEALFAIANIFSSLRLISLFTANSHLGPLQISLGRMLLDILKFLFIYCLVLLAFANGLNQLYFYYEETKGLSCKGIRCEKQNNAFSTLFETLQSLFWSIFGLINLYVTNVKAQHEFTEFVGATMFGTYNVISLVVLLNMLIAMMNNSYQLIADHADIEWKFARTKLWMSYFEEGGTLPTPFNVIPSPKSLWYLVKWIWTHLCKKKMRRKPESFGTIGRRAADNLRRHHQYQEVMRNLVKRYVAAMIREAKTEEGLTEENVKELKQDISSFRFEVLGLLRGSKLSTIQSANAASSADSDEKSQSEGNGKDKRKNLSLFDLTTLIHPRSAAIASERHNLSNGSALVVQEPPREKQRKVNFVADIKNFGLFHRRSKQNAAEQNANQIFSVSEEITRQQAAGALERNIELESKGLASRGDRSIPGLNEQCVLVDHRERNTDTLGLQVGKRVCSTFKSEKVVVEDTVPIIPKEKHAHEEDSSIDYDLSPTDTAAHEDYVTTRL
TRPC4 block: blocks the mouse TRPC4 cation channel | Q9QUQ5 | HEK293 TRPC4beta/mu-opioid, DAMGO-evoked Fluo4 calcium flux; active compounds read low | B-score at 10 µM | 300,000 tested, 0.39% active | AID 2247;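 active means B-score over 3 SD under the library average, no early fluorescence shift, positive overall ratio signal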
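material = TRPC4beta/mu-opioid receptor HEK293 cell line | probe or stimulus = sequential submaximal and maximal DAMGO stimulation | compound dosing = one concentration per compound | measured by = Fluo4 Ca2+ flux fluorescence | evaluation = integrated fluorescence ratio relative to baseline, converted to per-well B score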
TRPC4 act: opens the mouse TRPC4 cation channel; 310,000 tested, 0.49% active; HEK293 TRPC4beta/mu-opioid, Fluo4 calcium fluorescence; active compounds read high; B-score at 10 µM;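 active means B-score above 5 SD of library B-scores, and initial fluorescence ratio not above library mean plus 5 SD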;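 further: positive B-score marks a calcium rise read as TRPC4 activation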
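Assay system: HEK293 stable line with TRPC4beta plus mu-opioid receptor. Times: dye 45 min RT, read 110 s. Measured by: kinetic Fluo4 calcium fluorescence. Measure: B score of integrated ratio. Controls: assay buffer as low control, maximal DAMGO as high control.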
TRPC6 activator: activates the mouse TRPC6 cation channel; AID 2550; Q61143; 310,000 tested, 0.13% active; B-score at 10 µM; HEK293-TRPC6 membrane potential dye fluorescence; active compounds read high;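 active means B-score of the integrated fluorescence ratio above library mean plus 3 SD, and starting fluorescence ratio within library mean plus 5 SD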;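 further: higher score means more depolarization so channel activation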
TRPC6 inhibitor: blocks the mouse TRPC6 cation channel | Q61143 | HEK293-TRPC6, membrane potential dye, ACh-evoked depolarization; active compounds read low | B-score at 10 µM | 310,000 tested, 1.1% active | AID 2553;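 active means B-score under library mean minus 3 SD, initial fluorescence not abnormally high, positive integrated signal ratio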;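 further: B-score derived from integrated fluorescence ratio over the kinetic read; more negative B-score means stronger inhibition of depolarization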
TRPC4 sel inh 2: second check of whether TRPC6 inhibitors also affect mouse TRPC4; shares compounds with TRPC6 inhibitor; HEK293 TRPC4/MOR, membrane potential dye fluorescence; channel activated by saturating DAMGO dose; inhibition, % at 10 µM; 920 tested, 42% active; AID 2776;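 active means compounds whose fluorescence signal differed from control wells by over 3 SD, either direction, in both duplicate plates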
TRPC4 spec: mouse TRPC4 off-target activity of TRPC6 inhibitors | shares compounds with TRPC6 inhibitor | activity change, negative = inhibition, % at 10 µM | HEK293 TRPC4/mu-opioid, membrane potential fluorescence | 920 tested, 61% active;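 active means rise or fall in signal beyond 3 SD of buffer-only wells in both replicate plates, either sign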;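 further: integrated kinetic ratio of fluorescence range over baseline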
HEK293 MPD ctr 2-1: second counter-screen for TRPC6 inhibitors: parental HEK293 cells. signal change vs control, % at 10 µM. AID 2779. 920 tested, 31% active. shares compounds with TRPC6 inhibitor. parental HEK293 membrane potential dye fluorescence; maximal acetylcholine challenge after compound addition;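 active means membrane potential signal moving either way by over 3 SD of the maximum-effect control, in both duplicate plates, meaning non-specific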
HEK293 MPD ctr-1: parental HEK293 nonspecific activity of TRPC6 inhibitors; shares compounds with TRPC6 inhibitor; parental HEK293 membrane potential dye fluorescence; membrane potential signal change, % at 10 µM; 920 tested, 60% active;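 active means membrane potential signal shifting up or down by more than 3 SD of buffer-only wells, on both duplicate plates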
HEK293 MPD ctr-2: parental HEK293 nonspecific activity of TRPC6 modulators. shares compounds with TRPC6 inhibitor. membrane potential dye fluorescence. membrane potential signal change, % at 10 µM. 2,400 tested, 51% active. AID 488924;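 active means membrane potential signal moves up or down beyond 5 SD from buffer-only wells, on both duplicate plates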
HEK293 MPD ctr 2-2: parental HEK293 nonspecific activity of TRPC6 modulators, second screen; 2,400 tested, 14% active; shares compounds with TRPC6 inhibitor; inhibition, % at 10 µM; AID 488926; membrane potential dye fluorescence; after compound, maximal acetylcholine stimulation;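 active means membrane potential signal drops by more than 5 SD from the mean control signal, in both duplicate plates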;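 further: plate controls were acetylcholine ECmax control wells for no effect and buffer only wells for full effect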
TRPC4/MOR mod: mouse TRPC4 off-target activity of TRPC6 modulators; shares compounds with TRPC6 inhibitor; HEK293 TRPC4/mu-opioid, membrane potential fluorescence; percent change from control (negative = decrease, positive = increase), % at 10 µM; 2,400 tested, 69% active; AID 488927;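 active means membrane potential signal moved up or down beyond 5 SD of buffer control wells, in both duplicate plates, actives on both sides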;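 further: plate controls were assay buffer wells for no effect and DAMGO maximal-effect wells for full effect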
TRPC4 ctr inh 2: mouse TRPC4 off-target activity of TRPC6 modulators, second screen; shares compounds with TRPC6 inhibitor; HEK293 TRPC4/mu-opioid, membrane potential dye fluorescence; stimulated with maximal-effect DAMGO; inhibition, % at 10 µM; 2,400 tested, 55% active;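 active means drop in membrane potential signal beyond 5 SD of the control wells in both duplicate plates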;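 further: TRPC4 counter screen for TRPC6 hits run under conditions tuned for TRPC6 not TRPC4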
TRPC6 block conf: mouse TRPC6 inhibitor confirmation. AID 488960. 3,300 tested, 43% active. shares compounds with TRPC6 inhibitor. inhibition, % at 10 µM. HEK293-TRPC6, membrane potential dye, ACh-evoked depolarization;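 active means fluorescence ratio falls more than 5 SD below the full-stimulation control mean, in both duplicate runs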;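 further: integrated fluorescence ratio of peak minus minimum over baseline after agonist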
TRPC6 act confirm: confirmation of mouse TRPC6 activators | HEK293-TRPC6 membrane potential dye fluorescence, FDSS | activation, % at 10 µM | 2,800 tested, 11% active | shares compounds with TRPC6 inhibitor | AID 488961;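 active means ratio signal rise beyond 5 SD above unstimulated control wells' mean, seen in both duplicate runs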;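 further: plate controls were buffer EC0 wells for no effect and acetylcholine ECmax response for full effect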
Numbers without * were called inactive. An excerpt weighted towards active compounds, which were near 2.3% of everything screened.

Screening O=C(Nc1ccccc1Cl)C1CCCN1C(=O)OCc1ccccc1 (stereo not drawn) returned TRPC4 potent inactive, TRPC4 block inactive, TRPC4 act inactive, TRPC6 activator inactive and TRPC6 inhibitor inactive.
`CC(C)(C)N(Cc1ccccc1)C(=O)c1ccc(Cl)cc1[N+](=O)[O-]` gave TRPC4 potent inactive, TRPC4 block inactive, TRPC4 act inactive, TRPC6 activator inactive, TRPC6 inhibitor -6.48*, HEK293 MPD ctr-2 inactive, HEK293 MPD ctr 2-2 inactive, TRPC4/MOR mod inactive, TRPC4 ctr inh 2 inactive, TRPC6 block conf inactive and TRPC6 act confirm inactive.
`Brc1ccc(CN2CCN(Cc3c[nH]c4ccccc34)CC2)cc1` gave TRPC4 potent inactive, TRPC4 block inactive, TRPC4 act inactive, TRPC6 activator inactive and TRPC6 inhibitor inactive.
Cc1cc(OCCN2CCOCC2)nc2ccccc12 was read as TRPC4 potent inactive, TRPC4 block inactive, TRPC4 act inactive, TRPC6 activator inactive and TRPC6 inhibitor inactive.
For COc1ccc(CCNC(=O)c2cc3c(=O)n4ccccc4nc3n(CCCN3CCOCC3)c2=N)cc1 the results were TRPC4 potent inactive, TRPC4 block inactive, TRPC4 act inactive, TRPC6 activator inactive, TRPC6 inhibitor -7.38*, TRPC4 sel inh 2 inactive, TRPC4 spec inactive, HEK293 MPD ctr 2-1 -64.5%*, HEK293 MPD ctr-1 inactive, TRPC6 block conf inactive and TRPC6 act confirm inactive.
Screening Cc1nc2cc(NC(=O)N3CC4(C)CC3CC(C)(C)C4)ccc2n1C (stereo not drawn) returned TRPC4 potent inactive, TRPC4 block inactive, TRPC4 act inactive, TRPC6 activator inactive, TRPC6 inhibitor -6.14*, HEK293 MPD ctr-2 inactive, HEK293 MPD ctr 2-2 inactive, TRPC4/MOR mod inactive, TRPC4 ctr inh 2 inactive, TRPC6 block conf inactive and TRPC6 act confirm inactive.
`CC1CCN(CC(C)OC(=O)c2ccc3c(c2)OCCO3)CC1` (stereo not drawn) gave TRPC4 potent inactive, TRPC4 block inactive, TRPC4 act inactive, TRPC6 activator inactive, TRPC6 inhibitor -5.18*, HEK293 MPD ctr-2 120.0%*, HEK293 MPD ctr 2-2 inactive, TRPC4/MOR mod 15.0%*, TRPC4 ctr inh 2 inactive and TRPC6 block conf inactive.
For O=C(Cn1[nH]c(=O)c2ccccc2c1=O)OCC(=O)N1CCc2ccccc2C1 the results were TRPC4 potent inactive, TRPC4 block inactive, TRPC4 act inactive, TRPC6 activator inactive, TRPC6 inhibitor -7.31*, TRPC4 sel inh 2 inactive, TRPC4 spec 7.2%*, HEK293 MPD ctr 2-1 inactive, HEK293 MPD ctr-1 4.2%* and TRPC6 block conf inactive.
Cc1ccc2nc3c(cc(C(=O)NC4CCCC4)c(=N)n3C3CCCCC3)c(=O)n2c1 was read as TRPC4 potent inactive, TRPC4 block inactive, TRPC4 act inactive, TRPC6 activator inactive, TRPC6 inhibitor -6.43*, HEK293 MPD ctr-2 -185.5%*, HEK293 MPD ctr 2-2 inactive, TRPC4/MOR mod -31.5%*, TRPC4 ctr inh 2 43.0%*, TRPC6 block conf 57.5%* and TRPC6 act confirm inactive.
Screening CN1CCc2c(sc3c2c(=O)n(-c2cccc(Cl)c2)c2nncn32)C1 returned TRPC4 potent inactive, TRPC4 block inactive, TRPC4 act inactive, TRPC6 activator inactive, TRPC6 inhibitor -5.52*, HEK293 MPD ctr-2 inactive, HEK293 MPD ctr 2-2 inactive, TRPC4/MOR mod 7.0%*, TRPC4 ctr inh 2 inactive, TRPC6 block conf inactive and TRPC6 act confirm inactive.
`CCN(CC)CC#CCC(C)(c1ccccc1)c1ccccc1` gave TRPC4 potent inactive, TRPC4 block inactive, TRPC4 act inactive, TRPC6 activator inactive, TRPC6 inhibitor -4.98*, HEK293 MPD ctr-2 142.5%*, HEK293 MPD ctr 2-2 inactive, TRPC4/MOR mod 36.5%*, TRPC4 ctr inh 2 inactive and TRPC6 block conf inactive.
`CC(C)(C)C(=O)Cn1c(=N)n(Cc2ccccc2Cl)c2ccccc21` gave TRPC4 potent inactive, TRPC4 block inactive, TRPC4 act inactive, TRPC6 activator inactive, TRPC6 inhibitor -5.54*, HEK293 MPD ctr-2 164.0%*, HEK293 MPD ctr 2-2 inactive, TRPC4/MOR mod 22.5%*, TRPC4 ctr inh 2 77.0%* and TRPC6 block conf 48.0%*.
COc1ccc(C(C(=O)NCCC(C)C)N(CCN2CCOCC2)C(=O)Cn2nnc3ccccc32)c(OC)c1 (stereo not drawn) was read as TRPC4 potent inactive, TRPC4 block inactive, TRPC4 act inactive, TRPC6 activator 28.2*, TRPC6 inhibitor inactive, HEK293 MPD ctr-2 483.5%*, HEK293 MPD ctr 2-2 inactive, TRPC4/MOR mod 85.5%*, TRPC4 ctr inh 2 inactive, TRPC6 block conf inactive and TRPC6 act confirm 298.5%*.
`CC(C)(C)n1cn[nH]c1=S` gave TRPC4 potent inactive, TRPC4 block inactive, TRPC4 act inactive, TRPC6 activator inactive and TRPC6 inhibitor inactive.
Screening CCn1c(=O)n(CC)c2cc(NC(=O)C(C)c3ccccc3)c(Br)cc21 (stereo not drawn) returned TRPC4 potent inactive, TRPC4 block inactive, TRPC4 act inactive, TRPC6 activator inactive and TRPC6 inhibitor inactive.

Bioassay records (PubChem BioAssay)
